# Assay results reported in ChEMBL document CHEMBL1131385, “Does the anti-hepatitis B virus activity of (+)-5'-noraristeromycin exist in its 4'-epimer and 4'-deoxygenated derivatives?” (J Med Chem, 1998).
# pEC50: −log10 of the molar value.
# Experiments:
# Hepatoblastoma cell line [1] = assay: Cytotoxic concentration against Hepatitis B virus in human hepatoblastoma cell line; assay type: functional
# Hepatoblastoma cell line [2] = assay: (§1) Effective concentration against Hepatitis B virus in human hepatoblastoma cell line; assay type: functional, cell-based
# How it was run: (§2)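 Confluent cultures of the human hepatoblastoma line 2.2.15, which chronically produces HBV, were used to measure inhibition of HBV replication. Cells got nine consecutive daily doses of agent, with the medium removed each day.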
# Hepatoblastoma cell line [3] = assay: as §1; assay type: functional; how it was run: as §2
# [4] = Selectivity index was evaluated [Selectivity = (CC50 / EC50) against Hepatitis B virus in human hepatoblastoma cell line]; assay type: functional
Compound,CC50 (Hepatoblastoma cell line [1]) [µM],pEC50 (Hepatoblastoma cell line [2]),EC90 (Hepatoblastoma cell line [3]) [µM],SI [4]
Nc1ncnc2c1ncn2[C@H]1C[C@@H](O)[C@H](O)[C@@H]1O,1880,< 5.00,> 10,
Nc1ncnc2c1ncn2[C@H]1C=C[C@H](O)[C@@H]1O,325,6.84,1.4,232
Nc1ncnc2c1ncn2[C@@H]1CC[C@@H](O)[C@H]1O,93,6.92,0.978,95
COC1CC(n2cnc3c(N)ncnc32)C(O)C1O (configuration not stated),> 1000,< 5.00,> 10,
Nc1ccn([C@@H]2CS[C@H](CO)O2)c(=O)n1 [LAMIVUDINE],1880,7.15,0.209,9014
Nc1ncnc2c1ncn2[C@@H]1C[C@H](O)[C@@H](O)[C@H]1O [NORARISTEROMYCIN],446,5.85,9.6,46
